Experimental data as given in ChEMBL document CHEMBL4229376, “Optimization of the pharmacokinetic properties of potent anti-trypanosomal triazine derivatives” (Eur J Med Chem, 2018).
Activity calls are given as the source filed them. No cut-off for these calls is given here.

How the values were obtained:
[1] = Protein binding in 10% FBS in Trypanosoma brucei culture medium at 2 uM after 6 hrs by equilibrium dialysis and LC-MS analysis; format: ADME, cell-free, Bos taurus, Serum; conditions: cattle, read-out: PB
[2] = Drug uptake in Swiss mouse blood at 50 mg/kg, po administered as single dose after 4 hrs by UPLC/MS/ESI analysis; format: ADME, organism-based; conditions: whole blood, read-out: Drug uptake
Method in brief: (§1)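 Mice were given the compound orally as a single dose of either 25 or 50 mg/kg, one group per dose. Plasma concentrations were followed over time up to 24 h, and the pharmacokinetic parameters were derived from the concentration-time profile.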

[3] = Tmax in Swiss mouse infected with Trypanosoma brucei brucei Squib 427 at 50 mg/kg, po bid for 5 days after 24 hrs by UPLC/MS/ESI analysis; format: ADME, organism-based; conditions: in vivo
[4] = Drug metabolism in human liver microsomes assessed as UGT mediated compound […] by measuring parent compound remaining at 5 uM after 60 mins in presence of UDPGA by UPLC/MS/ESI analysis; format: ADME; conditions: read-out: Stability
[5] = Drug level in Swiss mouse blood infected with Trypanosoma brucei brucei Squib 427 at 50 mg/kg, po bid for 5 days measured after 0.5 hrs after last dose by UPLC/MS/ESI analysis; format: ADME, organism-based; conditions: whole blood, read-out: Drug uptake
[6] = Drug metabolism in mouse liver microsomes assessed as CYP450 mediated compound […] by measuring parent compound remaining at 5 uM after 60 mins in presence of NADPH by UPLC/MS/ESI analysis; format: ADME; conditions: read-out: Stability
[7] = Protein binding in mouse plasma at 2 uM after 6 hrs by equilibrium dialysis and LC-MS analysis; format: ADME, cell-free; conditions: read-out: PPB (converted)
[8] = Drug uptake in Swiss mouse blood at 25 mg/kg, po administered as single dose after 2 hrs by UPLC/MS/ESI analysis; format: ADME, organism-based; conditions: whole blood, read-out: Drug uptake; method in brief: as §1
[9] = Protein binding in 10% FBS in Trypanosoma brucei culture medium assessed as drug recovery at 2 uM after 6 hrs by equilibrium dialysis and LC-MS analysis; format: ADME, cell-free, Bos taurus, Serum; conditions: cattle, read-out: Drug recovery
[10] = Drug metabolism in mouse liver microsomes assessed as CYP450 mediated compound […] by measuring parent compound remaining at 5 uM after 15 mins in presence of NADPH by UPLC/MS/ESI analysis; format: ADME; conditions: read-out: Stability
[11] = system: Trypanosoma brucei brucei; assay: Antitrypanosomal activity against Trypanosoma brucei brucei Squib 427 infected in Swiss mouse assessed as mean survival days at 10 mg/kg, ip administered as single dose for 5 days; format: functional
Method in brief: (§2)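 Acute mouse infection model with T. b. brucei. Dosing ran for 5 days after infection, orally or intraperitoneally, once or twice daily. Groups were 3 mice each, with vehicle-treated infected controls. The read-out was mean survival time in days, plus the number of survivors on day 14 post-infection.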

[12] = AUC (0 to >4 hrs) in Swiss mouse infected with Trypanosoma brucei brucei Squib 427 at 50 mg/kg, po bid for 5 days by UPLC/MS/ESI analysis; format: ADME, organism-based; conditions: in vivo
Plasmodium falciparum = assay: Antiplasmodial activity against chloroquine-resistant Plasmodium falciparum K1 infected in human erythrocytes after 72 hrs by Malstat reagent-based spectrophotometric analysis; format: functional, organism-based; conditions: K1, 72 h
[13] = Drug level in Swiss mouse blood infected with Trypanosoma brucei brucei Squib 427 at 25 mg/kg, po bid for 5 days measured after 2 hrs after last dose by UPLC/MS/ESI analysis; format: ADME, organism-based; conditions: whole blood, read-out: Drug uptake
[14] = Drug metabolism in mouse liver microsomes assessed as UGT mediated compound […] by measuring parent compound remaining at 5 uM after 15 mins in presence of UDPGA by UPLC/MS/ESI analysis; format: ADME; conditions: 0.25 h
Method in brief: (§3)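 Metabolic stability was run with mouse liver microsomal fraction (S9) and read as percent parent compound remaining over incubation time. Diclofenac served as the reference compound.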

[15] = Cmax in Swiss mouse infected with Trypanosoma brucei brucei Squib 427 at 50 mg/kg, po bid for 5 days after 24 hrs by UPLC/MS/ESI analysis; format: ADME, organism-based; set-up: dose 50 mg/kg, route oral; conditions: in vivo
[16] = Drug metabolism in mouse liver microsomes assessed as UGT mediated compound […] by measuring parent compound remaining at 5 uM after 60 mins in presence of UDPGA by UPLC/MS/ESI analysis; format: ADME; conditions: 1 h; method in brief: as §3
[17] = system: Trypanosoma brucei brucei; assay: Antitrypanosomal activity against Trypanosoma brucei brucei Squib 427 infected in Swiss mouse assessed as mean survival days at 50 mg/kg, po administered as single dose for 5 days; format: functional; method in brief: as §2
[18] = Drug level in Swiss mouse blood infected with Trypanosoma brucei brucei Squib 427 at 25 mg/kg, po bid for 5 days measured after 4 hrs after last dose by UPLC/MS/ESI analysis; format: ADME, organism-based; conditions: whole blood, read-out: Drug uptake
[19] = Tmax in Swiss mouse at 25 mg/kg, po administered as single dose after 24 hrs by UPLC/MS/ESI analysis; format: ADME, organism-based; conditions: in vivo; method in brief: as §1
[20] = system: Trypanosoma brucei brucei; assay: Antitrypanosomal activity against Trypanosoma brucei brucei Squib 427 assessed as reduction in parasite growth at 7 to 14 times IC50 after 48 hrs resazurin dye-based fluorimetric analysis; format: functional, organism-based
Method in brief: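 In vitro time course of T. b. brucei growth in the presence of compound, with parasite growth expressed as % of control.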

[21] = Drug metabolism in human liver microsomes assessed as CYP450 mediated compound […] by measuring parent compound remaining at 5 uM after 15 mins in presence of NADPH by UPLC/MS/ESI analysis; format: ADME; conditions: read-out: Stability
[22] = Half life in Swiss mouse at 25 mg/kg, po administered as single dose after 24 hrs by UPLC/MS/ESI analysis; format: ADME, organism-based; conditions: in vivo; method in brief: as §1
[23] = Cmax in Swiss mouse at 25 mg/kg, po administered as single dose after 24 hrs by UPLC/MS/ESI analysis; format: ADME, organism-based; set-up: dose 25 mg/kg, route oral; conditions: in vivo
Method in brief: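 Mice in groups received one oral dose of 25 or 50 mg/kg. Plasma concentrations were followed over time up to 24 h, and PK parameters including T1/2 were derived from the concentration–time profile.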

[24] = Half life in Swiss mouse infected with Trypanosoma brucei brucei Squib 427 at 50 mg/kg, po bid for 5 days after 24 hrs by UPLC/MS/ESI analysis; format: ADME, organism-based; conditions: in vivo
[25] = Drug uptake in Swiss mouse blood at 50 mg/kg, po administered as single dose after 0.5 hrs by UPLC/MS/ESI analysis; format: ADME, organism-based; conditions: whole blood, read-out: Drug uptake; method in brief: as §1
[26] = Tmax in Swiss mouse infected with Trypanosoma brucei brucei Squib 427 at 25 mg/kg, po administered as single dose after 24 hrs by UPLC/MS/ESI analysis; format: ADME, organism-based; conditions: in vivo
[27] = system: Trypanosoma brucei brucei; assay: Antitrypanosomal activity against Trypanosoma brucei brucei Squib 427 infected in Swiss mouse assessed as mouse survival at 50 mg/kg, po bid for 5 days and measured on day 14 post infection; format: functional, organism-based
Method in brief: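 Acute T. b. brucei mouse infection model. Dosing was PO or IP at 10–50 mg/kg, once (SID) or twice (BID) daily for 5 days after infection, with 3 mice per group. […] Read-outs were mean survival time and survivors on day 14 post infection.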

[28] = Drug metabolism in human plasma assessed as parent compound remaining after 1440 mins by UPLC/MS/ESI analysis; format: ADME, cell-free; conditions: read-out: Stability
Method in brief: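 Compound incubated in human plasma for 24 h at 37 °C, and the fraction of parent compound remaining was determined.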

[29] = Protein binding in mouse plasma assessed as drug recovery at 2 uM after 6 hrs by equilibrium dialysis and LC-MS analysis; format: ADME, cell-free; conditions: read-out: Drug recovery
[30] = Drug uptake in Swiss mouse blood at 25 mg/kg, po administered as single dose after 1 hr by UPLC/MS/ESI analysis; format: ADME, organism-based; conditions: whole blood, read-out: Drug uptake; method in brief: as §1
[31] = Cmax in Swiss mouse infected with Trypanosoma brucei brucei Squib 427 at 25 mg/kg, po administered as single dose after 24 hrs by UPLC/MS/ESI analysis; format: ADME, organism-based; set-up: dose 25 mg/kg, route oral; conditions: in vivo

Structure (SMILES): Nc1nc(Nc2ccc(F)cc2)nc(Oc2ccc(F)cc2)n1
- fraction unbound at 6 h, 2 µM [1]: 0.5 to 0.51
- concentration at 4 h [2]: 2030 ng/mL
- Tmax [3]: 1.3 h
- remaining at 1 h, 5 µM [4]: 96%
- concentration at 0.5 h [5]: 2870 ng/mL
- remaining at 1 h, 5 µM [6]: 74%
- fraction unbound at 6 h, 2 µM [7]: 0.04
- concentration at 2 h [8]: 1320 ng/mL
- recovery at 6 h, 2 µM [9]: 96.1%
- remaining at 0.25 h, 5 µM [10]: 76%
- MST [11]: 7 days
- AUC [12]: 9350 ng·h/mL
- IC50 (Plasmodium falciparum): > 64 µM
- concentration at 2 h [13]: 1100 ng/mL
- Stability [14]: 97%
- Cmax [15]: 3830 ng/mL
- Stability [16]: 101%
- MST [17]: 7 days
- concentration at 4 h [18]: 204 ng/mL
- Tmax [19]: 2.3 h
- Activity [20]: inactive
- remaining at 0.25 h, 5 µM [21]: 93%
- half-life [22]: 4.14 h
- Cmax [23]: 1180 ng/mL
- half-life [24]: 1.33 h
- concentration at 0.5 h [25]: 1780 ng/mL
- Tmax [26]: 0.8 h
- Activity [27]: inactive
- remaining at 24 h [28]: 87%
- recovery at 6 h, 2 µM [29]: 90.2%
- concentration at 1 h [30]: 1180 ng/mL
- Cmax [31]: 2690 ng/mL
